Bioassay records from PubChem.
SIRT5 block: sirtuin-5 (human) deacylase inhibition. Purified SirT5, succinyl-peptide AMC, trypsin-coupled fluorescence. inhibition, % at 15 µM. 330,000 compounds, 1.1% hits; in the data active = inhibition above about 15%; inconclusive = no clear call, values can overlap the other calls
E-sel inducer: E-selectin induction on HUVECs; AID 686992; HUVEC E-selectin immunofluorescence imaging; normalized: neutral wells 0, TNF-alpha wells 100; activation, % at 7.58 µM; 260,000 compounds, 0.37% hits; P16581;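 active = mean E-selectin-positive cell signal at least 10% of the positive control, reached in at least 60% of replicates, without over 20% cell loss; inconclusive = no rule given, readout overlaps actives, possibly toxicity-flagged; inactive = the rest, including those meeting only one limit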
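Test system: HUVEC; input: 3,000 HUVEC/well; measured by: immunofluorescence imaging; read-out: % PE-positive cells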
DENV2 CPE rescue: DENV2-induced cell death inhibition; DENV2-infected cells, cytopathic effect rescue, plate reader; CPE inhibition, % at 9.99 µM; 350,000 compounds, 1.7% hits; AID 651640; in the data active = CPE inhibition above about 20%, passing the limit was not always enough; inconclusive = no clear call, values can overlap the other calls; tested in BHK-21 cells
PglD inh: inhibitors of Campylobacter jejuni PglD acetyltransferase; purified PglD enzyme, DTNB colorimetric CoA detection; inhibition, % at 12.5 µM; 360,000 compounds, 0.098% hits; AID 602405; in the data active = inhibition above about 16%, passing the limit was not always enough; inconclusive = no clear call, values can overlap the other calls
ERAP1 HTS inh: blocks human ERAP1 aminopeptidase activity; Q9NZ08; 340,000 compounds, 0.15% hits; inhibition, % at 10.7 µM; recombinant ERAP1, Leu-AMC fluorescence, 60 min;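 active = mean replicate inhibition of at least 30%, or all replicates individually reaching that 30% level; inactive = mean below 30% and not every replicate reaching it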
Target sequence (Q9NZ08 whole entry, looked up): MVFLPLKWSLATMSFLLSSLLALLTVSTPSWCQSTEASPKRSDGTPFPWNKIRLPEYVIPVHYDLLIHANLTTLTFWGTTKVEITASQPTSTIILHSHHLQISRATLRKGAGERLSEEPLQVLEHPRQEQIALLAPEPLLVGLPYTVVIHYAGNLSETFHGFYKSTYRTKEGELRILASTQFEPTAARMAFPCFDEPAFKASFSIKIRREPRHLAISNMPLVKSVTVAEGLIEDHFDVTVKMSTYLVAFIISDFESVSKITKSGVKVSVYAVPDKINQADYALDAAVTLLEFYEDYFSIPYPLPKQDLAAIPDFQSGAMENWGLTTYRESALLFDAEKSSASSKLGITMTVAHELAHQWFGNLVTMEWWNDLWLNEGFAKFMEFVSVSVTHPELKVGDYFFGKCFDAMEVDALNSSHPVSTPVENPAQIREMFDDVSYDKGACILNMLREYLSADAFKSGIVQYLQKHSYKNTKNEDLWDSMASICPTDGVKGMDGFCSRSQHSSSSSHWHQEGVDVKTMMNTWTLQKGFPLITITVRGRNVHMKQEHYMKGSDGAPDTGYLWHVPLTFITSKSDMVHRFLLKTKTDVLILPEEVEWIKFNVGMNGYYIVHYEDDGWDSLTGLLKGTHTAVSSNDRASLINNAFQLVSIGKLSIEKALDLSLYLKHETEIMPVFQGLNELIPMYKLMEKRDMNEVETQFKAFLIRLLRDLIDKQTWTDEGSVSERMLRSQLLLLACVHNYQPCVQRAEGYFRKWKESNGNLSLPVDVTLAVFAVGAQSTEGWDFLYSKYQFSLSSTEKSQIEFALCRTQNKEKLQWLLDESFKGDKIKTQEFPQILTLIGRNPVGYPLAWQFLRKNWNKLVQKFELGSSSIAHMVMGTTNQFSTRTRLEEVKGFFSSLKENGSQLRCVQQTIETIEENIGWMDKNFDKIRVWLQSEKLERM
Each line names hits and unclear results; the compound was inactive in the other large screens; ! = not active in a repeat. An excerpt weighted towards active compounds, which were near 2.5% of everything screened.

O=C(N/N=C/c1ccccc1O)C(=O)Nc1ccccn1	none (no result: E-sel inducer, PglD inh)
FC(F)(F)c1cc(-c2ccccc2)nc(NCc2cccnc2)n1	none (no result: SIRT5 block, E-sel inducer, DENV2 CPE rescue, ERAP1 HTS inh)
N[C@@H](Cc1cc(I)c(O)c(I)c1)C(=O)O	SIRT5 block 33
Cc1noc(C)c1S(=O)(=O)Nc1ccc2c(c1)CC(=O)N([C@H](C)CO)C[C@H](C)[C@H](CN(C)Cc1ccncc1)O2	SIRT5 block 20 (no result: E-sel inducer)
C[C@H](CO)N1C[C@H](C)[C@@H](CN(C)Cc2ccc(C(=O)Nc3ccccc3N)cc2)Oc2c(NS(=O)(=O)c3cccs3)cccc2C1=O	none (no result: PglD inh)
Cc1noc(C)c1S(=O)(=O)Nc1ccc2c(c1)C(=O)N([C@H](C)CO)C[C@H](C)[C@@H](CN(C)Cc1ccc(Cl)c(Cl)c1)OCCCC[C@@H](C)O2	none
Cc1nc2ccccc2c(=O)n1-c1ccc(NS(=O)(=O)c2ccccc2)cc1	DENV2 CPE rescue 68.2
Cc1cccc([C@@H]2[C@@H]3C(=O)N(Cc4ccccc4)C(=O)[C@@H]3[C@]3(Cc4ccccc4)C(=O)N(c4ccc(C(F)(F)F)cc4)C(=O)N23)c1	DENV2 CPE rescue 102.4
CCc1cc(=O)oc2cc(C)cc(OC(C)C(=O)NC(Cc3c[nH]c4ccc(O)cc34)C(=O)O)c12 (stereo not drawn)	DENV2 CPE rescue 68 (no result: E-sel inducer)
C[C@H](CO)N1C[C@H](C)[C@H](CN(C)C(=O)Nc2ccc3c(c2)OCO3)Oc2ccc(NC(=O)NC3CCCCC3)cc2CC1=O	none
Nc1cc(=O)n(Cc2ccccc2)c(=O)n1-c1ccc(Cl)cc1	none (no result: PglD inh)
C[C@@H]1CN([C@H](C)CO)C(=O)c2cccc(NS(=O)(=O)c3cccs3)c2O[C@H]1CN(C)Cc1ccc(Cl)c(Cl)c1	E-sel inducer 349, DENV2 CPE rescue 41
C[C@H](CO)N1C[C@H](C)[C@@H](CN(C)C(=O)Cc2ccccc2)OCCCC[C@H](C)Oc2ccc(NS(=O)(=O)c3ccc(Cl)cc3)cc2C1=O	none
CC(C)NC(=O)Nc1ccc2c(c1)C(=O)N(C)[C@H]1CC[C@@H](CC(=O)NCC3CCCCC3)O[C@H]1CO2	DENV2 CPE rescue 35
CCCCNC(=O)c1nn2c(C(F)(F)F)cc(-c3ccccc3)nc2c1Br	DENV2 CPE rescue 38 (no result: E-sel inducer)
CCc1cc(C(=O)Nc2nc(-c3ccccn3)cs2)sc1C	E-sel inducer 29
CCOc1ccc(NS(=O)(=O)c2cc(C(=O)N3CCC3)ccc2Cl)cc1	DENV2 CPE rescue 47 (no result: E-sel inducer)
COc1ccc(S(=O)(=O)Nc2ccc3c(c2)CC(=O)N([C@@H](C)CO)C[C@H](C)[C@@H](CN(C)C(=O)NC2CCCCC2)O3)cc1	E-sel inducer 79
Cc1noc(C)c1NC(=O)N(C)C[C@H]1Oc2ccc(NS(=O)(=O)c3cccs3)cc2C(=O)N([C@H](C)CO)C[C@H]1C	E-sel inducer 28.7
Cc1ccc(NC(=S)N2CCN(S(=O)(=O)c3ccc(C)cc3)CC2)cc1	DENV2 CPE rescue 27
C[C@H](CO)N1C[C@H](C)[C@@H](CN(C)C(=O)Nc2cccc3ccccc23)Oc2ccc(NS(=O)(=O)c3ccc(Cl)cc3)cc2CC1=O	E-sel inducer inconclusive
N=c1n(CCN2CCCCC2)c2ccccc2n1CC(O)c1ccc(Cl)c(Cl)c1 (stereo not drawn)	none (no result: SIRT5 block, E-sel inducer, DENV2 CPE rescue, ERAP1 HTS inh)
O=C(COC(=O)c1cc(=O)[nH]c2ccccc12)c1ccccc1	none
COc1ccc(OCC(=O)Nc2ccc(NC(=O)c3cccs3)cc2)cc1	SIRT5 block 102.2
O=C(C[C@@H]1CC[C@@H]2[C@H](COC[C@@H](O)CN2Cc2ccc(Oc3ccccc3)cc2)O1)N1CCCCC1	DENV2 CPE rescue 24
Cc1ccccc1-c1ccc([C@H]2[C@@H](CO)N3CCCCN(C(=O)Nc4cccc(F)c4)C[C@H]23)cc1	DENV2 CPE rescue 45.1 (no result: E-sel inducer)
O=C(COc1ccc(-n2ccnc2)cc1)Nc1cccc(F)c1	none (no result: E-sel inducer)
C[C@@H](NC(=O)[C@@H]1[C@@H](CO)[C@@H]2Cn3c(cccc3=O)[C@@H]2N1CC1CCCC1)c1ccccc1	DENV2 CPE rescue 156 (no result: ERAP1 HTS inh)
COc1ccc(OCC(=O)N/N=C(\CCC(=O)O)c2cccs2)cc1	none (no result: SIRT5 block, DENV2 CPE rescue)
Cc1cc(C(=O)Nc2cccc3c2O[C@@H](CN(C)C(=O)Nc2ccc(C(F)(F)F)cc2)[C@@H](C)CN([C@@H](C)CO)C3=O)n(C)n1	none
CC(C)c1ccc(S(=O)(=O)N2CCN(C(=O)n3ccnc3)CC2)cc1	DENV2 CPE rescue 31.1
O=C(Nc1cc(C(F)(F)F)cc(C(F)(F)F)c1)Nc1cnn(-c2ccc([N+](=O)[O-])cc2)c1C(F)(F)F	E-sel inducer 74 (no result: SIRT5 block, ERAP1 HTS inh)
COc1ccccc1-c1cn(CC[C@H]2CC[C@H](NC(=O)NC(C)C)[C@H](CO)O2)nn1	none
COc1ccc(C=NNc2ccc(S(=O)(=O)Nc3ccccc3C(=O)O)cc2[N+](=O)[O-])c(OC)c1	SIRT5 block 44.5 (no result: E-sel inducer, DENV2 CPE rescue)
COC(=O)C1=C(C)N(Cc2cccc(C(F)(F)F)c2)C(=NCc2ccccc2C(F)(F)F)NC1c1ccccc1C(F)(F)F (stereo not drawn)	none (no result: PglD inh)
COc1ccc(S(=O)(=O)Nc2ccc3c(c2)CC(=O)N([C@H](C)CO)C[C@@H](C)[C@H](CN(C)Cc2ccc(-c4ccccc4)cc2)O3)cc1	DENV2 CPE rescue 56.8
C[n+]1ccn(CC(=O)c2cc(C(C)(C)C)c(O)c(C(C)(C)C)c2)c1	none
Cc1cc(Br)ccc1NC(=O)CN(C)C(=O)Cn1c(=O)cnc2ccccc21	ERAP1 HTS inh 38
Cc1ccccc1S(=O)(=O)N1C[C@@H](O)COC[C@H]2O[C@H](CC(=O)N3CCC(Cc4ccccc4)CC3)CC[C@@H]21	DENV2 CPE rescue 67.7
C[C@H](CO)N1C[C@H](C)[C@H](CN(C)Cc2ccc(-c3ccccc3)cc2)Oc2ccc(NC(=O)CCCCCC(=O)Nc3ccccc3N)cc2C1=O	SIRT5 block 23, DENV2 CPE rescue 32 (no result: PglD inh)
CN(C)c1ccc(C(=O)NNC(=O)Nc2ccccc2)cc1	none (no result: E-sel inducer, PglD inh)
Cc1noc(C)c1S(=O)(=O)Nc1ccc2c(c1)C(=O)N([C@@H](C)CO)C[C@@H](C)[C@H](CN(C)Cc1ccc(C(F)(F)F)cc1)OCCCC[C@@H](C)O2	SIRT5 block 17
COc1ccc(/C=C2\SC(=S)N(CCC(=O)Nc3ccc(C(=O)O)cc3)C2=O)cc1OC	none (no result: SIRT5 block, E-sel inducer, DENV2 CPE rescue, ERAP1 HTS inh)
C[C@H](CO)N1C[C@H](C)[C@@H](CN(C)Cc2ccc(Cl)c(Cl)c2)OCCCC[C@H](C)Oc2ccc(NC(=O)CCC(F)(F)F)cc2C1=O	none
